High-throughput results deposited in PubChem by several laboratories.
A selection: hits, their analogues and other compounds. The true share with any hit is near 0.31%.
Rad51 HR inh = human RAD51 strand exchange inhibitors, primary screen, biochemical, fluorescence. DNA repair protein RAD51 homolog 1 (Homo sapiens), Q06609. hRad51 DNA strand exchange, fluorescence dequenching. inhibition, % at 10 µM. 0.085% of 200,000 active;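 active = inhibition above 40% at the single screening dose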
Target sequence (Q06609 whole entry, looked up): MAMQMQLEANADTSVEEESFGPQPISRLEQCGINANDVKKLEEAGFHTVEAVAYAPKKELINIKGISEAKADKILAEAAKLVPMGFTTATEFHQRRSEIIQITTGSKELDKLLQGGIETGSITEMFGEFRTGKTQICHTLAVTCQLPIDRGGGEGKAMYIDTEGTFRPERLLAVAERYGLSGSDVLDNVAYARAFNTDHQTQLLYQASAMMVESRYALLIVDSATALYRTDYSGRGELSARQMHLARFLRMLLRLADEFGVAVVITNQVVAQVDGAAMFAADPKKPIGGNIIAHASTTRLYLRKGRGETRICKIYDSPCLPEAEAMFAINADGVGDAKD
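Material: human Rad51–ssDNA filaments; Probe or stimulus: labelled 47-mer dsDNA for strand exchange; Doses: single 10 µM dose; Incubation: 37 °C 15-min filament assembly, 30-min compound preincubation, 15-min exchange; Technique: FRET fluorescence dequenching, excitation 485 nm, emission 520 nm; Measure: Fluorescence-based percent inhibition, control- and blank-normalised; Benchmarks: plate control and blank wells.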
Biofilm kill mix = clotrimazole potentiators killing C. albicans biofilm, primary screen, 4-compound mixtures. AID 1242, 2008. 0.02% of 120,000 active. C. albicans biofilm persisters + clotrimazole, fluorescence viability; primary screen in compound mixtures of four per well. inhibition, % at 7.6 µM;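 active = inhibition above 30.3% in the primary screen of four-compound pools, then above 30% when the compound was retested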;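 note: compounds exposed to preformed 24 h biofilms for 48 h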
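Incubation: 24 h biofilm formation, then 48 h compound exposure, 37 °C | Material: C. albicans biofilms | Buffer or medium: RPMI/MOPS medium, pH 7.0 | Measured by: 2-h Alamar Blue fluorescence, 535/590 nm excitation/emission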
S1P3 antag-1 = S1P3 receptor antagonists, primary screen, cell-based; Sphingosine 1-phosphate receptor 3 (Homo sapiens), Q99500; CHO S1P3 NFAT-BLA reporter, FRET fluorescence, antagonist mode; inhibition, % at 4.98 µM; 0.27% of 170,000 active;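 active = inhibition above the plate cutoff, the mean inhibition of test wells on that plate plus 3 SD, cut at about 28% in these data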;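 note: cells challenged with S1P at its EC80 of 0.8 µM; blue over green emission ratio from cleaved BLA substrate after 4 h stimulation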
S1P3 antag-2 = S1P3 receptor antagonists, retest, confirmation, cell-based | shares compounds with S1P3 antag-1 | CHO S1P3 NFAT-BLA reporter, FRET, antagonist mode | inhibition, % at 4.98 µM | 30% of 240 active;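 active = inhibition above the hit threshold that was computed for the earlier primary screen, cut at about 30% in these data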
Large screens that a line does not name were inactive (follow-up assays come after a bar, where shown).

O=C(COC(=O)Cc1ccccc1)Nc1ncc(Cl)cc1Cl	none (no result: Biofilm kill mix, S1P3 antag-1)
C[C@H]1C[C@@H](C)C(=O)[C@@H]([C@H](O)CC2CC(=O)NC(=O)C2)C1	S1P3 antag-1 84 | S1P3 antag-2 82
Fc1ccccc1N1CCN(Cc2ccc3c(c2)OCO3)CC1	none (no result: Biofilm kill mix)
CCC(=NCCc1ccccc1)c1c(O)n(C)c(=O)n(C)c1=O	none (no result: Rad51 HR inh)
Cc1ccc2c(c1)C1CN(C)CCC1N2C(=O)Cc1cccs1 (stereo not given)	none (no result: Biofilm kill mix)
O=c1[nH]c(N2CCN(Cc3ccc4c(c3)OCO4)CC2)nc2c1CCC2	Rad51 HR inh 84 (no result: Biofilm kill mix)
CS(=O)(=O)c1ccc(C2=C(c3ccccc3)C(=O)OC2)cc1	none (no result: Biofilm kill mix, S1P3 antag-1)
Cc1ccc(-n2c(O)c(C=NCCCn3ccnc3)c(=O)[nH]c2=O)cc1	none
CC1CCN(c2cc(Br)c([N+](=O)[O-])cc2F)CC1	none
CCCCn1c(O)c(C=NC2CC3CCC2(C)C3(C)C)c(=O)[nH]c1=O (stereo not given)	none (no result: Biofilm kill mix)
CC[N+](C)(CC)CCCCOc1ccc2c(c1)C(=O)c1cc(OCCCC[N+](C)(CC)CC)ccc1-2	Rad51 HR inh 42
Cc1cc(C)nc(/N=C(\N)c2c(O)[nH]c(=O)[nH]c2=O)n1	none (no result: Biofilm kill mix, S1P3 antag-1)
Cc1ccc2c(c1)C1CN(C)CCC1N2C(=O)COc1ccc(S(=O)(=O)N2CCOCC2)cc1 (stereo not given)	S1P3 antag-1 76 (no result: Biofilm kill mix)
Cc1ccccc1-n1c(-c2ccoc2)nc2ccccc2c1=O	none
CCN(CC)CC(O)c1ccc(C2CCCC2)cc1 (stereo not given)	none
CC[C@@H]1C=CC=CC[C@H](C)[C@@H](O)[C@@H](C)C(=O)[C@H](C)[C@@H](O)[C@H](C)C(=O)[C@H](C)[C@@H](O)[C@H](C)C=CC(=O)O[C@H]2[C@@H](C)[C@@H](CC1)O[C@@]1(CC[C@@H](C)[C@@H](C[C@H](C)O)O1)[C@@H]2C	none (no result: Biofilm kill mix, S1P3 antag-1)
CC/C(=N\N1CCCCCC1)c1c(O)n(-c2ccccc2C)c(=O)[nH]c1=O	none
CN[C@H]1C[C@H]2O[C@@](C)([C@H]1OC)n1c3ccccc3c3c4c(c5c6ccccc6n2c5c31)C(=O)NC4	S1P3 antag-1 109 | S1P3 antag-2 121
CC1=CC(C)C(COC(N)=O)(COC(N)=O)C(C)C1 (stereo not given)	Rad51 HR inh 48 (no result: Biofilm kill mix)
CC(=O)NC1C(OC(=O)Cc2ccccc2)OC(COC(C)=O)C(OC(C)=O)C1OC(C)=O (stereo not given)	none
Cc1nn(Cc2ccccc2)c(C)c1C(=O)NCc1ccccc1F	Rad51 HR inh 44
CCOc1ccc(-c2c(C)n(-c3ccc(OCC)cc3)c3[n+]2CCCCC3)cc1	S1P3 antag-1 40 | S1P3 antag-2 inactive
CCCN(CC#CCOc1ccc(OC)cc1)CCC	none (no result: Biofilm kill mix, S1P3 antag-1)
O=S(=O)(c1ccccc1)N1CN2CCN(C2)C1	none (no result: Biofilm kill mix)
O=C(COC(=O)Cc1ccccc1)Nc1ccc(Cl)cn1	S1P3 antag-1 36 | S1P3 antag-2 inactive
CN1CC[C@@H](c2ccc(F)cc2)[C@H](COc2ccc3c(c2)OCO3)C1	none (no result: Biofilm kill mix, S1P3 antag-1)
O=C1CN=C(c2ccc(Br)cc2)c2c(sc3c2CCCC3)N1CCN1CCCCC1	none
Cc1nn(Cc2ccccc2)c(C)c1C(=O)O	none
COCCOC(=O)c1c(C)oc2ccc(OC(=O)N(C)C)cc12	none (no result: Biofilm kill mix)
Cn1ncnc2c(=O)n(C)c(=O)nc1-2	S1P3 antag-1 105 (no result: Rad51 HR inh, Biofilm kill mix)
